High-throughput results: PubChem BioAssay, several laboratories
NSD2 HMT inh = inhibitors of human histone methyltransferase NSD2 | NSD2 peptide methylation, AlphaScreen, 120 min | 310,000 tested, 0.54% active | O96028 | inhibition, % at 12.5 µM | AID 743445; in the data active = inhibition above about 50%
ARNT-TACC3 inh = ARNT/TACC3 interaction disruption; AlphaScreen His-ARNT PAS-B/GST-TACC3 binding, luminescence; TACC3 fragment carries E629A point mutation; 390,000 tested, 0.66% active; AID 623870; inhibition, % at 9.99 µM; Q9Y6A5;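 active = mean inhibition of replicates at least 50% and at least half of replicates each reaching 50%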;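 also: 0% = complete ARNT plus TACC3 wells and 100% = ARNT alone without TACC3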
XiGFP reactiv = reactivates the inactive X chromosome in mouse fibroblasts. 360,000 tested, 0.055% active. activation, % at 7.58 µM. XiGFP mouse fibroblasts, % GFP-positive cells imaging, 3 d; cells co-treated with 5-aza-dC sensitizer; scaled so ellipticine positive control = 100%;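 active = mean normalized replicate activation at least 10% and every replicate at or above 10%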;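 also: 0% = median of on-plate neutral control wells and 100% = ellipticine 6 µM median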
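Material: XiGFP fibroblasts, SV40-immortalized. Buffer or medium: DMEM plus 5-aza-dC sensitizer. Compound: single concentration per compound, delivered by pin transfer. Times: 3 days compound exposure. Controls: ellipticine 6 µM.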
SR-BI HDL uptake = mouse SR-BI HDL lipid transfer inhibition; AID 488896; ldlA[mSR-BI] CHO cells, DiI-HDL uptake fluorescence, 3 h; 320,000 tested, 0.96% active; inhibition, % at 12.5 µM;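 active = mean replicate inhibition of at least 70% and a set share of replicates each scoring 70 or more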;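 also: 0% = median of neutral control wells and 100% = median of positive control wells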
Target sequence (Q61009 whole entry, looked up): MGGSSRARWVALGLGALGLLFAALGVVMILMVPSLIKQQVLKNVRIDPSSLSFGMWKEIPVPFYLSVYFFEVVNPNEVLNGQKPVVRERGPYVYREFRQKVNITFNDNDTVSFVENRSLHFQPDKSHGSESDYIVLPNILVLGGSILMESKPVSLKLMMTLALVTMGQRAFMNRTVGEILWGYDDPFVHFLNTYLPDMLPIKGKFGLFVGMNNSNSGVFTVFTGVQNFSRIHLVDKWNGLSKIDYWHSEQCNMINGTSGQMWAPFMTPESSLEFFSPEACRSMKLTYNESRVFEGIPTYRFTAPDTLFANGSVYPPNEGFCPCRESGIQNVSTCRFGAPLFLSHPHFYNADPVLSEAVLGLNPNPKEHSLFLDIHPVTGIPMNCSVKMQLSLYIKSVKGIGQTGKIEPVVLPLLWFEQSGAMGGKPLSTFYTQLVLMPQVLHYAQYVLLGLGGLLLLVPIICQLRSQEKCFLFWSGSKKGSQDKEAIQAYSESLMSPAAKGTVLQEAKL
SR-BI DiI-HDL act = activators of SR-BI mediated HDL lipid uptake. CHO ldlA[mSR-BI] cells, DiI-HDL uptake fluorescence, 3 h; 100 = double the neutral-control signal. activation, % at 12.5 µM. 320,000 tested, 0.096% active;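 active = mean replicate activation of at least 60% and every replicate at or above 60%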;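 also: 0% = median plate neutral-control signal and 100% = twice that signal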
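System: CHO ldlA[mSR-BI] cells / Medium: HEPES-buffered (25 mM, pH 7.4) F12 plus 0.5% BSA / Probe or stimulus: labelled HDL, 10 µg/mL / Doses: single compound concentration, delivered by pin transfer / Schedule: 3 h, 37 °C / Measured by: DiI fluorescence, bottom read / Measure: cell-associated DiI fluorescence as measure of HDL uptake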
HGIII-sPLA2 inh = Blocks human group III sPLA2 activity. QFRET BODIPY PC-A2 liposome hydrolysis, fluorescence. inhibition, % at 12.2 µM. 370,000 tested, 0.56% active;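 active = inhibition above mean plus 3 SD of compounds lying within the high and low control bounds, cut at about 19% in these data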;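 also: 0% = median of test compound wells and 100% = no enzyme DMSO wells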
Alpha artifact = interferes with AlphaScreen signal, flagging NSD2 false positives | shares compounds with NSD2 HMT inh | AlphaScreen artifact counterscreen, preloaded methylated H4 peptide | AC35, µM (titrated, usually from 10 µM), for the others: top-dose activity change, negative = signal loss | 1,500 tested, 9.4% active | AID 1053174; call rule not given here
An asterisk follows results filed as active; ? = inconclusive; / = not tested or not shown. The list is not random: actives were taken first. Their share in the collection is about 2%.

SMILES	NSD2 HMT inh	ARNT-TACC3 inh	XiGFP reactiv	SR-BI HDL uptake	SR-BI DiI-HDL act	HGIII-sPLA2 inh	Alpha artifact
COc1ccc(C(=O)C(OC(=O)c2ccc(C)c(NC(C)=O)c2)c2ccccc2)cc1 (configuration not stated)	50.3*	/	/	16.0	-16.0	-17.8	-4.6%
C/C(CC(=O)Nc1ccc2ccccc2c1)=N\NC(=O)c1ccc(O)c(O)c1	111.5*	39.4	0.2	-15.3	15.3	-7.1	-13.9%
CCN(CC)CCCNc1ncnc2scc(-c3ccc(F)cc3)c12	62.7*	-7.3	0.2	-7.2	7.2	-4.6	-3.2%
C/C(CCC12CC3CC(CC(C3)C1)C2)=N\NC(N)=S	-4.1	14.1	/	63.0	-63.0	7.3	/
CCOC(=O)c1ccc(CC(=O)c2ccc(O)c(O)c2O)o1	91.2*	9.3	0.0	5.3	-5.3	13.3	-8.4%
CCOc1ccc(-n2cnc3sc4c(c3c2=O)CCCC4)cc1	58.3*	/	0.2	/	/	11.4	0.2%
CCN(CC)S(=O)(=O)c1ccc(N2CCOCC2)c(NC(=O)CSCc2c(C)noc2C)c1	-0.3	0.9	0.2	-31.2	31.2	7.3	/
CSc1cccc(NC(N)=O)c1	0.3	/	-0.1	/	/	-1.5	/
COc1cc(OC)cc(-c2oc(=O)c3cc(OC)c(OC)cc3c2C#CCCCO)c1	/	0.3	0.0	38.6	-38.6	4.8	/
CC1CCN(C(=O)c2ncn3c2c(=O)[nH]c2ccccc23)CC1	/	/	0.0	/	/	4.7	/
COc1ccc(C2N(C(=O)C(F)(F)F)C(C)CN2S(=O)(=O)c2ccc(C)cc2)cc1 (configuration not stated)	86.4*	-2.3	0.5	/	/	3.6	1.5%
COC(=O)N/N=C1/C/C(=N\NC(=O)OC)c2ccccc21	96.9*	39.7	0.0	2.4	-2.4	1.8	-5.3%
COCC(=O)Nc1ccc2c(c1)OC[C@@H](C)N(CCC(F)(F)F)C[C@@H](C)[C@@H](OC)CN(C)C2=O	/	11.8	0.6	/	/	/	/
C[C@@H](C(=O)N1CCNCC1)n1cc(CCCN=C(N)N)nn1	/	-28.4	0.0	-78.8	?	9.5	/
CC1=C/C(=C(\c2cc(C)c(O)c(Br)c2)c2ccccc2S(=O)(=O)O)C=C(Br)C1=O	50.4*	28.2	0.0	-1.0	1.0	-14.8	7.81µM*
COc1ccc2c3c([nH]c2c1)[C@@H](CO)N(C(=O)Cc1ccccn1)CC31CN(Cc2ccccn2)C1	/	/	0.3	/	/	/	/
Cc1ccc(NC(=O)Cc2c(Cl)cccc2Cl)cc1S(=O)(=O)N(C)C	0.8	-3.8	0.2	-17.4	17.4	-10.3	/
COC(=O)c1nn(C)c(=O)[nH]c1=O	51.1*	-8.2	-0.2	-7.6	7.6	11.1	0.5%
CCOc1cccc(=O)c2c(C)n(-c3ccc(C(=O)O)cc3)c(C)c12	92.8*	-2.6	0.0	-9.3	9.3	-3.4	-5.0%
C=CCOc1ccc(/C=C2\SC(=S)N(NS(=O)(=O)c3ccc(C)cc3)C2=O)cc1	54.8*	3.4	0.1	9.1	-9.1	-7.7	-14.0%
Cc1noc(C)c1S(=O)(=O)N(C)C[C@@H]1Oc2ccc(NC(=O)Nc3ccc4c(c3)OCO4)cc2CC(=O)N([C@H](C)CO)C[C@@H]1C	/	/	0.0	/	/	/	/
CN(C)S(=O)(=O)c1cccc(NC(=O)c2cccc(S(=O)(=O)N3CCc4ccccc43)c2)c1	-0.3	3.7	0.0	61.3	-61.3	-21.8	/
Cc1cc(C)n(-c2nnc(C)n2N)n1	-2.4	-13.7	/	-5.0	5.0	3.5	/
COc1cc(/C=C(\C#N)c2nc3ccc(C)cc3[nH]2)cc([N+](=O)[O-])c1O	61.2*	43.4	-0.1	2.4	-2.4	-7.3	-17.2%
CCOC(=O)[C@]12CCCCC/C=C\1N(Cc1ccc(OC)cc1)C(=O)[C@H]2CC(=O)NCc1cccc2ccccc12	/	/	/	/	/	-7.7	/
SMILES	NSD2 HMT inh	ARNT-TACC3 inh	XiGFP reactiv	SR-BI HDL uptake	SR-BI DiI-HDL act	HGIII-sPLA2 inh	Alpha artifact
CCC(=O)N1CC[C@@H]2[C@H](CO)Nc3ccc(C#Cc4ccc(F)cc4)cc3[C@@H]21	/	1.4	0.3	/	/	/	/
COc1ccc(S(=O)(=O)Nc2cc(SCC(=O)O)c(O)c3ccccc23)cc1	121.1*	61.1*	0.0	-3.4	3.4	-1.7	-5.8%
COc1ccc(N2C(=O)C3C(C2=O)C(C(=O)c2ccc(Cl)cc2)N2CCCC32)cc1 (configuration not stated)	79.3*	2.9	0.1	/	/	-8.6	-6.7%
CCNC(=O)Nc1ccc2c(c1)C(=O)N(C)[C@@H]1CC[C@@H](CC(=O)NCCN3CCCC3)O[C@@H]1CO2	/	-4.7	0.2	/	/	/	/
CC1CCCCC12NC(=O)N(CC(=O)NCc1ccco1)C2=O (configuration not stated)	0.1	1.4	0.1	-10.8	10.8	-2.0	/
OCc1cccc(-c2csc(C(O)c3ccccc3)n2)c1 (configuration not stated)	-0.1	/	0.0	/	/	-2.2	/
COc1cc([N+](=O)[O-])ccc1NC(=O)Nc1cnccn1	-1.3	-4.6	0.1	12.2	-12.2	8.4	/
Cc1ccc(S(=O)(=O)/N=C2/NC(=O)/C(=C\c3cc(Br)cc(Br)c3O)S2)cc1	109.3*	1.3	/	-12.7	12.7	/	-3.6%
Cc1cccc(N2CCN(S(=O)(=O)c3c(C)nc4scc(C)n4c3=O)CC2C)c1 (configuration not stated)	105.0*	/	0.1	-1.8	1.8	10.6	1.2%
CCC(=O)NC(=S)NNC(=O)c1ccccc1[N+](=O)[O-]	-6.9	-6.3	0.3	-8.4	8.4	-3.9	/
CSc1nnc(-c2ccco2)c(-c2ccco2)n1	113.7*	/	/	7.7	-7.7	-2.3	-8.0%
COC(=O)CC1=NN(c2ccc(OC)cc2)C(=O)/C1=C\c1ccc(Cl)cc1	55.0*	5.6	-0.1	-0.3	0.3	-3.4	-2.4%
COc1cc(/C=N/NC(=O)CSc2cc(C)c(Br)cc2C)ccc1O	2.1	1.8	/	46.3	-46.3	-30.2	/
COc1ccc(NC(=O)CC(c2ccc(F)cc2)c2ccc(OC(C)C)cc2)cc1 (configuration not stated)	2.9	-4.8	0.2	19.3	-19.3	-12.2	/
C[C@@H]1CCCCO[C@H](CN(C)S(=O)(=O)c2cn(C)cn2)[C@H](C)CN([C@@H](C)CO)C(=O)c2cc(NC(=O)c3ccccc3)ccc2O1	/	-5.8	0.1	/	/	1.3	/
Cc1cc(/C=C\c2nc(O)c([N+](=O)[O-])c(=O)[nH]2)c(C)n1-c1ccccc1	61.7*	-2.1	0.0	-4.7	4.7	-3.0	-8.0%
COc1cc(NC(=O)CSc2nnc3ccc(-c4cccnc4)nn23)cc(OC)c1	-0.2	-6.3	0.3	10.2	-10.2	8.7	/
